For 14 compounds, REC and IC50 results are on record in ChEMBL document CHEMBL1130133, “Terbenzimidazoles: influence of 2"-, 4-, and 5-substituents on cytotoxicity and relative potency as topoisomerase I poisons” (J Med Chem, 1997).

The structures appear in SMILES notation.

In assay [1] the target is T1, DNA topoisomerase 1 (Homo sapiens) (UniProt P11387).
T1 sequence (whole entry): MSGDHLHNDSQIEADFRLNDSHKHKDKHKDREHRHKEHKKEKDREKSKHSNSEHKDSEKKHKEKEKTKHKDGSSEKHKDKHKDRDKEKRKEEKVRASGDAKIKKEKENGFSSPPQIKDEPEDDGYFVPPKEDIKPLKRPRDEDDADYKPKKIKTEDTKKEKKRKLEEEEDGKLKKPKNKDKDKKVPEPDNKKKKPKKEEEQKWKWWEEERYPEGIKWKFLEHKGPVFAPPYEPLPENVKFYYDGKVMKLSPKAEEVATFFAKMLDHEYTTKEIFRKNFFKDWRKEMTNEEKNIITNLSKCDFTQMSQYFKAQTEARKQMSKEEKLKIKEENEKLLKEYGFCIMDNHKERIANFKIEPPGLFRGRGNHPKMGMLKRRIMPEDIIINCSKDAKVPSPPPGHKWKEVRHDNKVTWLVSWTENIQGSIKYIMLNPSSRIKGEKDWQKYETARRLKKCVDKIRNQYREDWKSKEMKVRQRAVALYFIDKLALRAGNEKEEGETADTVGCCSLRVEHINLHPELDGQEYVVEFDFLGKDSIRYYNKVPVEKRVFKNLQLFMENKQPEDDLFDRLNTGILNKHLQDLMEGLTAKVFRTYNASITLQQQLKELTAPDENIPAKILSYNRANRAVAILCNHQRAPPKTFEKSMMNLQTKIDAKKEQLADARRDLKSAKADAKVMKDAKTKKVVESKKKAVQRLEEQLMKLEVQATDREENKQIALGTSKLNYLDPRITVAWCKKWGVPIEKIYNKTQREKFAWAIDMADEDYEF
The experiment in a line: Topoisomerase I mediated DNA cleavage. The assay is classed as functional. An outline of the steps:
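Recombinant human topoisomerase I (expressed in E. coli) was incubated with end-labeled plasmid YEpG DNA and drug for 30 min at 37 °C. Drug was given as 10-fold serial dilutions from 0.01 to 10 µg/mL. Fragments were separated on gels and autoradiographed, typically with 24 h exposure. Cleavage was scored from the strongest specific band and expressed as concentration relative to reference compound (set to 1) giving equal cleavage.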

For another assay, the system named is RPMI 8402. The experiment in a line: Cytotoxicity using human lymphoblast RPMI 8402 cells. The assay is classed as functional, cell-based. Put shortly:
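Human lymphoblast RPMI 8402 cells were grown in suspension at 37 °C, 5% CO2, in RPMI with 10% heat-inactivated FBS, 2 mM L-glutamine, penicillin 100 U/mL and streptomycin 0.1 mg/mL. Cells were seeded at 2000/well and exposed continuously to a range of drug concentrations for 4 days, then read by MTT assay. A no-drug control was included, and each assay was run at least twice in six replica wells.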

The compound `CCc1nc2cc(-c3nc4cc(-c5nc6cc(-c7ccccc7)ccc6[nH]5)ccc4[nH]3)ccc2[nH]1` displayed an REC in assay [1] of 1. The compound further had an IC50 in the assay with RPMI 8402 of 0.11 µM. In turn, `c1ccc(-c2ccc3[nH]c(-c4ccc5[nH]c(-c6ccc7[nH]c(-c8ccccc8)nc7c6)nc5c4)nc3c2)cc1` gave an REC in assay [1] of 20. The compound further gave an IC50 in the assay with RPMI 8402 of 0.06 µM. For `CC(C)c1nc2cc(-c3nc4cc(-c5nc6cc(-c7ccccc7)ccc6[nH]5)ccc4[nH]3)ccc2[nH]1`, in that order: 0.05 and 0.06 µM.

In the case of `c1ccc2cc3[nH]c(-c4ccc5[nH]c(-c6ccc7[nH]cnc7c6)nc5c4)nc3cc2c1`, the REC in assay [1] is > 1000. Besides, the half-maximal inhibitory concentration (IC50) with RPMI 8402 was > 100 µM. For `c1ccc2cc(-c3ccc4[nH]c(-c5ccc6[nH]c(-c7ccc8[nH]cnc8c7)nc6c5)nc4c3)ccc2c1`, in that order: 1 and 0.08 µM. The compound `COc1ccc(-c2nc3cc(-c4nc5cc(-c6nc7cc(-c8ccccc8)ccc7[nH]6)ccc5[nH]4)ccc3[nH]2)cc1` came in with an REC in assay [1] of 20. In the assay on RPMI 8402, this compound gave an IC50 of 0.38 µM.

As to `COc1ccc(-c2ccc3[nH]c(-c4ccc5[nH]c(-c6ccc7[nH]cnc7c6)nc5c4)nc3c2)cc1`, in assay [1], the REC is 0.5. Also, the IC50 in the assay on RPMI 8402 was found to be 0.09 µM. The compound `c1ccc(-c2ccc3[nH]c(-c4ccc5[nH]c(-c6ccc7[nH]cnc7c6)nc5c4)nc3c2)cc1` came in with an REC in assay [1] of 1. For the compound `Cc1nc2cc(-c3nc4cc(-c5nc6cc(-c7ccccc7)ccc6[nH]5)ccc4[nH]3)ccc2[nH]1`, the REC in assay [1] stood at 2. Further, in the assay with RPMI 8402, the IC50 was determined as 0.11 µM. For the compound `Clc1ccc(-c2ccc3[nH]c(-c4ccc5[nH]c(-c6ccc7[nH]cnc7c6)nc5c4)nc3c2)cc1`, in assay [1], the REC was found to be 2. For the same compound, it took 0.09 µM to reach half-maximal inhibition with RPMI 8402 (IC50). As to `CCCc1nc2cc(-c3nc4cc(-c5nc6cc(-c7ccccc7)ccc6[nH]5)ccc4[nH]3)ccc2[nH]1`, the REC in assay [1] was 0.5. For the same compound, in the assay with RPMI 8402, the IC50 turned out to be 0.06 µM. For `c1ccc2c(c1)ccc1[nH]c(-c3ccc4[nH]c(-c5ccc6[nH]cnc6c5)nc4c3)nc12`, in that order: 1 and 25 µM. On the same counts, the results for `c1ccc(-c2cccc3[nH]c(-c4ccc5[nH]c(-c6ccc7[nH]cnc7c6)nc5c4)nc23)cc1` are 5 and 7 µM. On the same counts, the results for `c1ccc2c(-c3ccc4[nH]c(-c5ccc6[nH]c(-c7ccc8[nH]cnc8c7)nc6c5)nc4c3)cccc2c1` are 2 and 2.1 µM.

For orientation: IC50 means the point on the concentration scale where inhibition reaches its midpoint. Low readings indicate greater potency, high ones weaker potency.
